Measured values collected from several papers.
Lines come from different studies, so protocols differ.
Target: Bone morphogenetic protein receptor type-2 (BMPR2, Homo sapiens, UniProt Q13873)
Residues used in one study (Q13873 27-1038): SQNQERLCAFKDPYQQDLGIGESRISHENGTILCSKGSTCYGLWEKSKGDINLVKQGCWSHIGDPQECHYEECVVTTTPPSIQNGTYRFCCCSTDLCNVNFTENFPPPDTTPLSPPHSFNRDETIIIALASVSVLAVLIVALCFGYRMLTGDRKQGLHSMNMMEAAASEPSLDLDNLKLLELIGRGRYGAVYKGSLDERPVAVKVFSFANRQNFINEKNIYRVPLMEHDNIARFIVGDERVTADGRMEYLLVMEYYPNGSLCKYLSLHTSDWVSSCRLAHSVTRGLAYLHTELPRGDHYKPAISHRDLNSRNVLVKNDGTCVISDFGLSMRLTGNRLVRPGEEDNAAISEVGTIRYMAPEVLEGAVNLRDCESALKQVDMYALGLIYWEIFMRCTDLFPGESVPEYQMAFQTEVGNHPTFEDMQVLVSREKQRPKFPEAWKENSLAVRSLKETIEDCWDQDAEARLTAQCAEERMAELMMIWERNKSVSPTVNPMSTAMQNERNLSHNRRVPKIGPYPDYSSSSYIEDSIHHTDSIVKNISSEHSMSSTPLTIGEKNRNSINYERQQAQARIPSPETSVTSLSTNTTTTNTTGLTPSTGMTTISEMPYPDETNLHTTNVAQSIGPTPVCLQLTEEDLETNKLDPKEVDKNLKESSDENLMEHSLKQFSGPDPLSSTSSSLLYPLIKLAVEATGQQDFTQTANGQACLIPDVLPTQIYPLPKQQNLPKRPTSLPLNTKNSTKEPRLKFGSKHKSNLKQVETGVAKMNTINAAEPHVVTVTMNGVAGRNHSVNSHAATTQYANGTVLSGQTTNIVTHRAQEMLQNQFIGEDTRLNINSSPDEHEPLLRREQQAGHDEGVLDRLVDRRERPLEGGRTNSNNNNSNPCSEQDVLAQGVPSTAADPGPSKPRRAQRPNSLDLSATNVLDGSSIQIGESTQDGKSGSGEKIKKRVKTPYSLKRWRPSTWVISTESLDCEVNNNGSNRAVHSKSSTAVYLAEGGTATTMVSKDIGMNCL

Nc1ncnc2occ(-c3ccc(NC(=O)Nc4cc(C(F)(F)F)ccc4F)cc3)c12  remaining signal (cell-free assay; 20 µM): 60%
Cn1c2c(c3ccc(Cl)c(Cl)c31)C(C#N)C(C)(C)NC2=O (stereo not shown)  ΔTm (thermal stability; DSF; 10 µM): 1.4 °C
O=C(Nc1ccc(Oc2ccc(F)cc2)cc1)N1CCc2ncccc2[C@H]1c1ccc(F)cc1  remaining binding (cell-free assay; competition with immobilised ligand; 1 µM): 96%
Cc1ccc(C(=O)Nc2ccc(CN3CCN(C)CC3)c(C(F)(F)F)c2)cc1C#Cc1cnc2cccnn12  remaining signal (cell-free assay; 23.5 nM): 98%
O=C(CSc1nc2nccnc2c(=O)n1CCc1ccccc1)Nc1nccs1  inhibition (enzyme activity; inhibitor; 10 µM): 17%
COc1cc(-c2cn(C3CCc4c(F)cccc4N(CC(F)(F)F)C3=O)nn2)ccc1-n1cnc(C)c1 (stereo not shown)  remaining binding (cell-free assay; competition with immobilised ligand; 1 µM): 100%
N#CC1c2c([nH]c3c(Cl)c(Cl)ccc23)C(=O)NC12CCCCC2 (racemic)  ΔTm (thermal stability; DSF; 10 µM): 0.7 °C
O=C(Nc1cnn(-c2csc(C(=O)NC3COC3)c2)c1)Nc1ccccc1Cl  remaining activity (enzyme activity; inhibitor; 5 µM): 110%
Cc1nccc(COC(=O)N2C[C@@H]3[C@@H](CNC(=O)c4ccc5[nH]nnc5c4)[C@@H]3C2)n1  remaining binding (cell-free assay; competition with immobilised ligand; 1 µM): 81%
Cc1sc(C(=O)NC2COC2)cc1-n1cc(NC(=O)Nc2c(F)cccc2Cl)cn1  remaining activity (enzyme activity; inhibitor; 10 µM): 84.5%
Cn1c2c(c3ccc(Cl)c(Cl)c31)C(C#N)C1(CCNCC1)NC2=O (racemic)  ΔTm (thermal stability; DSF; 10 µM): 0.3 °C
Cn1cncc1C1=CN(c2ncnc3[nH]cnc23)CCS1  inhibition (enzyme activity; inhibitor; radiometric; 50 nM): 21.3%
O=C(NCCCC1CCCCC1)c1ccc(CNC(=O)c2cnn(-c3ccccc3)c2C(F)(F)F)cc1  remaining binding (cell-free assay; competition with immobilised ligand; 0.1 µM): 100%
